Assay results as given in ChEMBL document CHEMBL3745677, “Discovery of 6-(4-{[5-Cyclopropyl-3-(2,6-dichlorophenyl)isoxazol-4-yl]methoxy}piperidin-1-yl)-1-methyl-1H-indole-3-carboxylic Acid: A Novel FXR Agonist for the Treatment of Dyslipidemia” (J Med Chem, 2015).
pEC50: −log10 of the molar value.

Key:
[1] = Terminal half life in Sprague-Dawley rat at 1 mg/kg, iv by LC-MS/MS analysis; type: ADME, organism-based; conditions: in vivo, read-out: beta t1/2 (converted)
In short: (§1)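 Intravenous dose given in 5% Solutol / 5% EtOH in saline (1 mg/kg rat and dog, 0.91 mpk monkey). Plasma samples collected and analyzed by LC-MS/MS; parameters reported as mean ± SD, N=2-3.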

[2] = target: T1, Progesterone receptor (Homo sapiens, UniProt P06401); experiment: Agonist activity at progesterone receptor (unknown origin) expressed in HEK293 cells assessed as transcriptional activation; type: cell-based
T1 sequence (P06401 whole entry): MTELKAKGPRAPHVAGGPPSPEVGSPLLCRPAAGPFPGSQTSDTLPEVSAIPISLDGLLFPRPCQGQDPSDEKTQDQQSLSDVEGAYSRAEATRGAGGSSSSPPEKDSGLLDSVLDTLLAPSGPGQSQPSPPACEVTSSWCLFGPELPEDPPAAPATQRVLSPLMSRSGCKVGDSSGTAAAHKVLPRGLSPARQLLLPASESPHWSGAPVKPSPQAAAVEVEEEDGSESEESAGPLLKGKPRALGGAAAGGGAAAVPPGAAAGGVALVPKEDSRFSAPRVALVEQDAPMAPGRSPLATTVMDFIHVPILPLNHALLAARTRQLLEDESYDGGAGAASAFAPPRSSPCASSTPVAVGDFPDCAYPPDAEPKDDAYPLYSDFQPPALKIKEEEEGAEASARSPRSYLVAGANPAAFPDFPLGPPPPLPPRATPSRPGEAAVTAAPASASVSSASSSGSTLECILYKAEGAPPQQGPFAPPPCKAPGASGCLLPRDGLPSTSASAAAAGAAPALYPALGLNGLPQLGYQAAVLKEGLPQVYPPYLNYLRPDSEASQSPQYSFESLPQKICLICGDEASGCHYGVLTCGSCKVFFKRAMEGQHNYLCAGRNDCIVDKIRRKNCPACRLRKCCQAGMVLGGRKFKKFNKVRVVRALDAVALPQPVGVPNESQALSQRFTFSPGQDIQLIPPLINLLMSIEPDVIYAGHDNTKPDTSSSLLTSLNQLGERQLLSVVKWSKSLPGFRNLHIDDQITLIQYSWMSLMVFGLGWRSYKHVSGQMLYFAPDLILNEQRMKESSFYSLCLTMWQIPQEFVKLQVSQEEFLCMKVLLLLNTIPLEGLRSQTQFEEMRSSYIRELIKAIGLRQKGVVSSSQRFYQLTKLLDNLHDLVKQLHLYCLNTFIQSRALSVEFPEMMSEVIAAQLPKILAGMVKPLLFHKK

[3] = test system: Mus musculus; experiment: Antidyslipidemic activity in western-diet fed mouse expressing LDL-receptor (-/-) assessed as decrease in very-low density lipoprotein level at 30 mg/kg qd for a week administered via gavage by FPLC analysis; type: functional; conditions: po
In short: (§2)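 LDLR null male mice, six per group, were dosed by gavage once daily for one week (vehicle 5% Solutol, 5% EtOH, 1% wt/v CMC; 5 mL/kg). Serum was collected by cardiac puncture on day 7 under CO2 anaesthesia. Pooled serum from each treatment group was fractionated by FPLC to quantify VLDL and LDL.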

[4] = test system: Mus musculus; experiment: Antidyslipidemic activity in western-diet fed mouse expressing LDL-receptor (-/-) assessed as decrease in low density lipoprotein level at 30 mg/kg qd for a week administered via gavage by FPLC analysis; type: functional; conditions: po; in short: as §2
[5] = test system: Rattus norvegicus; experiment: Antidyslipidemic activity in ZDF rat assessed as VLDL level at 3 mg/kg for 9 days by FPLC analysis (reference value: 35 mg/dL); type: functional, Zucker
[6] = test system: Rattus norvegicus; experiment: Antidyslipidemic activity in ZDF rat assessed as VLDL level at 30 mg/kg for 9 days by FPLC analysis (reference value: 35 mg/dL); type: functional, Zucker
[7] = test system: Rattus norvegicus; experiment: Antidyslipidemic activity in ZDF rat assessed as LDL/IgHDL level at 3 mg/kg for 9 days by FPLC analysis (reference value: 17.8 mg/dL); type: functional, Zucker
[8] = Terminal half life in beagle dog at 1 mg/kg, iv by LC-MS/MS analysis; type: ADME, organism-based, Canis lupus familiaris; conditions: in vivo, read-out: beta t1/2 (converted); in short: as §1
[9] = Initial plasma concentration in beagle dog at 1 mg/kg, iv by LC-MS/MS analysis; type: ADME, organism-based, Canis lupus familiaris; in short: as §1
[10] = Terminal half life in cynomolgus monkey at 3 mg/kg, po by LC-MS/MS analysis; type: ADME, organism-based, Macaca fascicularis; conditions: in vivo, read-out: beta t1/2 (converted)
In short: (§3)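 Oral/nasogastric dosing at 3 mpk in 1.0% CMC/0.25% PS80/0.05% antifoam in purified water. Plasma samples collected and analyzed by LC-MS/MS; parameters reported as mean ± SD, N=2-3.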

[11] = Tmax in cynomolgus monkey at 3 mg/kg, po by LC-MS/MS analysis; type: ADME, organism-based, Macaca fascicularis; conditions: in vivo; in short: as §3
[12] = Cmax in cynomolgus monkey at 3 mg/kg, po by LC-MS/MS analysis; type: ADME, organism-based, Macaca fascicularis; design: dose 3 mg/kg, route oral; conditions: in vivo
In short: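 Sprague Dawley rats, Beagle dogs and Cynomolgus monkeys were dosed IV at 1 mg/kg (rat, dog) or 0.91 mpk (monkey) in 5% Solutol/5% EtOH in saline. Oral/nasogastric dosing was 3 mpk in 1.0% CMC/0.25% PS80/0.05% antifoam in purified water. Samples were processed to plasma and analysed by LC-MS/MS; values are mean ± SD, N=2-3.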

[13] = target: T2, Androgen receptor (Homo sapiens, UniProt P10275); experiment: Agonist activity at androgen receptor (unknown origin) expressed in HEK293 cells assessed as transcriptional activation; type: cell-based
T2 sequence (P10275 whole entry): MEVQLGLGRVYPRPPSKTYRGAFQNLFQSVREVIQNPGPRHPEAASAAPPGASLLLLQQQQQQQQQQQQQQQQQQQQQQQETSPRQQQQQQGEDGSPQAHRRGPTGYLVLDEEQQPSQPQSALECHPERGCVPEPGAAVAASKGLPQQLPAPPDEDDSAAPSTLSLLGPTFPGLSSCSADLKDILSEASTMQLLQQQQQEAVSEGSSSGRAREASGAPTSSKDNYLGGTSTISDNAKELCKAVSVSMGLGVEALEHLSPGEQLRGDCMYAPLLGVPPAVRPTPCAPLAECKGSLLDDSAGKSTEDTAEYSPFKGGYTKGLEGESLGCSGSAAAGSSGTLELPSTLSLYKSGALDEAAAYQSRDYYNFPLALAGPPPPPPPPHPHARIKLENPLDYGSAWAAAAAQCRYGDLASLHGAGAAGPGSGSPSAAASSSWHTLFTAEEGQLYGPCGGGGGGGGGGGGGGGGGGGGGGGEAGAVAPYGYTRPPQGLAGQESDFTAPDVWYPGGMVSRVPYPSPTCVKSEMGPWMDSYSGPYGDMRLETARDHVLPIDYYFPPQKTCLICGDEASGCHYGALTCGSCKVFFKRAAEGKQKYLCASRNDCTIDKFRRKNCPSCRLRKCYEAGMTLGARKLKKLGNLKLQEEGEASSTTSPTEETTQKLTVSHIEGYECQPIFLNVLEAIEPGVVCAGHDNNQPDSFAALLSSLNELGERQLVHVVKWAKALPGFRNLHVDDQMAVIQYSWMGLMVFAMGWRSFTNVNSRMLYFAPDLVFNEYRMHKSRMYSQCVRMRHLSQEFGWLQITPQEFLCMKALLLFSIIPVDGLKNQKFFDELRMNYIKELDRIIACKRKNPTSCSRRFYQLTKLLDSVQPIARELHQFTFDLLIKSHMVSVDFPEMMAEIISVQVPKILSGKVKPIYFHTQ

Cn1cc(C(=O)O)c2ccc(N3CCC(OCc4c(-c5c(Cl)cccc5Cl)noc4C4CC4)CC3)cc21 [TERN-101]
half-life [1]: 2 h | pEC50 [2]: < 5.00 | inhibition in vivo at 30 mg/kg [3]: 98% | inhibition in vivo at 30 mg/kg [4]: 62% | Activity [5]: 21.9 mg/dL | Activity [6]: 13.2 mg/dL | Activity [7]: 10.8 mg/dL | half-life [8]: 10 h | C0 [9]: 1180 ng/mL | half-life [10]: 9 h | Tmax [11]: 3.33 h | Cmax [12]: 221 ng/mL | pEC50 [13]: < 5.00
